Test [1] relates to Neuron. The experiment in a line: Neuronal differentiation activity assessed as increase in number of neurons at 0.1 uM in relative to control. Format: functional, Homo sapiens. The gist of the method: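 Neurospheres (undifferentiated aggregates containing 5–10% neural stem cells, raised with EGF and bFGF) were treated with compound and scored for differentiation into neurons. The % of neurons was compared with ethanol vehicle control, or divided by the % of neurons obtained with retinoic acid treatment. Neuron morphology was also rated qualitatively. Each compound was tested in at least three independent experiments.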

Test [2] relates to Neuron. The experiment in a line: Neuronal differentiation activity assessed as increase in number of neurons at 0.1 uM in relative to 5 uM retinoic acid.
Test [3] is described as follows: Inhibition of LPS-stimulated nitric oxide production in mouse MMGT12 cells after 48 hrs. Format: functional. Details: scale not given: the % may be the effect or the level left. The gist of the method:
(§1)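 Mouse MMGT-12 microglial cells stimulated with LPS in the presence or absence of test compound at several concentrations. Supernatants were collected, and accumulated NO was measured at 48 h by the Griess method and secreted TNF-α at 24 h by ELISA. Data are expressed as % of the LPS-only control, as mean ± SEM of three independent experiments.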

The nature of test [4]: Inhibition of LPS-stimulated TNFalpha production in mouse MMGT12 cells after 24 hrs by ELISA. Format: functional. Details: scale not given: the % may be the effect or the level left. The essentials:
as §1
A general note: An ELISA detects its analyte on a solid surface through an enzyme-linked reagent.

The values below come from ChEMBL document CHEMBL1149554, “Dual bioactivity of resveratrol fatty alcohols: differentiation of neural stem cells and modulation of neuroinflammation” (2007).

For the compound `COc1ccc(/C=C/c2cc(OC)c(CCCCCCCCCCCCCCCCO)c(OC)c2)cc1`, the Activity in the test with Neuron [1] came out at 107%; in the test on Neuron [2] it was 0.53.
As to `COc1ccc(/C=C/c2cc(OC)c(CCCCCCCCCCCCO)c(OC)c2)cc1`, the Activity in the test with Neuron [1] is 188%.
Turning to `OCCCCCCCCCCc1c(O)cc(/C=C/c2ccc(O)cc2)cc1O`, the results for the Activity with Neuron [1] and in the test on Neuron [2] were 108% and 0.53, respectively.
Consider `COc1ccc(/C=C/c2cc(OC)c(CCCCCCCCCCO)c(OC)c2)cc1`, for which the Activity in the test on Neuron [1] was determined as 147%.
As to `CC1=C(/C=C/C(C)=C/C=C/C(C)=C/C(=O)O)C(C)(C)CCC1` [TRETINOIN], the Activity with Neuron [1] worked out at 203%.
On the same count and under the same terms, in the case of `COc1ccc(/C=C/c2cc(OC)c(CCCCCCCCCCCCCCO)c(OC)c2)cc1` it was 135%; in that of `OCCCCCCCCCCCCCCc1c(O)cc(/C=C/c2ccc(O)cc2)cc1O`, 160%.
On to `CCCCCCCCCCCCc1c(O)cc(/C=C/c2ccc(O)cc2)cc1O`, for which the results for the Activity in the test with Neuron [1] and in the test with Neuron [2] were 106% and 0.52, respectively.
On the same counts, the results for `Oc1ccc(/C=C/c2cc(O)cc(O)c2)cc1` [RESVERATROL] are 105% and 0.52.
With `OCCCCCCCCCCCCc1c(O)cc(/C=C/c2ccc(O)cc2)cc1O`, the Activity with Neuron [1] was found to be 263%; in test [3], 50%; in test [4], 30%.
